Measured values: ChEMBL document CHEMBL4334464, “From Phenylthiazoles to Phenylpyrazoles: Broadening the Antibacterial Spectrum toward Carbapenem-Resistant Bacteria” (J Med Chem, 2019)
Values after ≈ are worked out from the molar mass of the structure shown. Active and inactive are the calls of the source. The calls are words filed in the database; no cut-off is given here.

What was measured:
[1] = tested on: Escherichia coli; test: Antibacterial activity against carbapenem-resistant Escherichia coli BAA-2452 clinical isolates after 18 to 20 hrs in aerobic condition by CLSI-based broth microdilution assay; format: functional
[2] = tested on: Escherichia coli; test: Antibacterial activity against carbapenem-resistant Escherichia coli BAA-2469 clinical isolates after 18 to 20 hrs in aerobic condition by CLSI-based broth microdilution assay; format: functional
[3] = tested on: Klebsiella pneumoniae; test: Antibacterial activity against carbapenem-resistant Klebsiella pneumoniae ATCC BAA-1705 clinical isolates after 18 to 20 hrs in aerobic condition by CLSI-based broth microdilution assay; format: functional
[4] = tested on: Klebsiella pneumoniae; test: Antibacterial activity against carbapenem-resistant Klebsiella pneumoniae ATCC BAA-2146 clinical isolates after 18 to 20 hrs in aerobic condition by CLSI-based broth microdilution assay; format: functional
[5] = tested on: Acinetobacter baumannii; test: Antibacterial activity against carbapenem-resistant Acinetobacter baumannii ATCC BAA 1605 clinical isolates after 18 to 20 hrs in aerobic condition by CLSI-based broth microdilution assay; format: functional
[6] = tested on: Pseudomonas aeruginosa; test: Antibacterial activity against carbapenem-resistant Pseudomonas aeruginosa ATCC 1744 clinical isolates after 18 to 20 hrs in aerobic condition by CLSI-based broth microdilution assay; format: functional
[7] = tested on: Staphylococcus aureus; test: Antibacterial activity against methicillin-resistant Staphylococcus aureus NRS384-USA300 clinical isolates after 18 to 20 hrs in aerobic condition by CLSI protocol based broth microdilution assay; format: functional
[8] = tested on: Escherichia coli; test: Antimicrobial activity against Escherichia coli JW55031 harboring deltatolC mutant after 18 to 20 hrs in aerobic condition by CLSI protocol based broth microdilution assay; format: functional
[9] = Apparent permeability across basolateral to apical side in human Caco2 cells after 2 hrs by LC/MS/MS analysis; format: ADME, cell-based; conditions: Caco-2
[10] = Efflux ratio of apparent permeability across basolateral to apical side over apical to basolateral side in human Caco2 cells after 2 hrs by LC/MS/MS analysis; format: ADME, cell-based; conditions: Caco-2
[11] = tested on: Staphylococcus aureus; test: Antibacterial activity against vancomycin-resistant Staphylococcus aureus isolate 10 after 18 to 20 hrs in aerobic condition by CLSI-based broth microdilution assay; format: functional
[12] = tested on: Staphylococcus aureus; test: Antibacterial activity against vancomycin-resistant Staphylococcus aureus isolate 12 after 18 to 20 hrs in aerobic condition by CLSI-based broth microdilution assay; format: functional
[13] = tested on: Staphylococcus aureus; test: Bactericidal activity against methicillin-resistant Staphylococcus aureus NRS123-USA400 clinical isolates at 5 times MIC incubated over 24 hrs followed by replating on tryptic soy agar plate and further incubated for 18 to 20 hrs by time kill assay; format: functional, organism-based
[14] = tested on: Enterococcus faecalis; test: Antibacterial activity against vancomycin-resistant Enterococcus faecalis ATCC 51299 clinical isolates after 18 to 20 hrs in aerobic condition by CLSI-based broth microdilution assay; format: functional
[15] = tested on: Enterococcus faecium; test: Antibacterial activity against vancomycin-resistant Enterococcus faecium ATCC 700221 clinical isolates after 18 to 20 hrs in aerobic condition by CLSI-based broth microdilution assay; format: functional
[16] = tested on: Listeria monocytogenes; test: Antibacterial activity against Listeria monocytogenes ATCC 19111 after 18 to 20 hrs in aerobic condition by CLSI-based broth microdilution assay; format: functional
[17] = tested on: Streptococcus pneumoniae; test: Antibacterial activity against cephalosporin-resistant Streptococcus pneumoniae ATCC 51916 clinical isolates after 18 to 20 hrs by CLSI-based broth microdilution assay; format: functional
[18] = tested on: Streptococcus pneumoniae; test: Antibacterial activity against methicillin-resistant Streptococcus pneumoniae ATCC 700677 clinical isolates after 18 to 20 hrs by CLSI-based broth microdilution assay; format: functional
[19] = tested on: Clostridioides difficile; test: Antibacterial activity against Clostridium difficile ATCC BAA 1870 incubated for 48 hrs in anaerobic condition by CLSI-based broth microdilution assay; format: functional; conditions: ATCC BAA 1870, 48 h
[20] = tested on: Staphylococcus aureus; test: Antibiofilm activity against methicillin-resistant Staphylococcus aureus NRS384-USA300 clinical isolates assessed as inhibition of biofilm formation at 0.5 times MIC incubated for 24 hrs by crystal violet staining based spectrophotometric method relative to control; format: functional
[21] = tested on: Staphylococcus aureus; test: Antibacterial activity against methicillin-resistant Staphylococcus aureus NRS123-USA400 infected in mouse J774 cells assessed as reduction in intracellular bacterial cells at 2 times MIC incubated for 24 hrs followed by re-plating on TSA plate and measured after 18 to 22 hrs relative to control; format: functional
In short: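 J774 murine macrophages were infected with MRSA USA400 and then treated at 2×MIC for 24 h, in triplicate. The read-out was percent reduction in intracellular colony-forming units versus untreated infected cells.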

[22] = tested on: Acinetobacter baumannii; test: Antibacterial activity against Acinetobacter baumannii ATCC 19606 clinical isolates after 18 to 20 hrs in aerobic condition by CLSI-based broth microdilution assay; format: functional; conditions: ATCC 19606 = CIP 70.34 = JCM 6841
[23] = tested on: Escherichia coli; test: Antibacterial activity against Escherichia coli BW25113 clinical isolates after 18 to 20 hrs in aerobic condition by CLSI-based broth microdilution assay; format: functional
[24] = tested on: Klebsiella pneumoniae; test: Antibacterial activity against Klebsiella pneumoniae BAA-1706 clinical isolates after 18 to 20 hrs in aerobic condition by CLSI-based broth microdilution assay; format: functional
[25] = tested on: Pseudomonas aeruginosa; test: Antibacterial activity against Pseudomonas aeruginosa ATCC 15442 clinical isolates after 18 to 20 hrs in aerobic condition by CLSI-based broth microdilution assay; format: functional
[26] = tested on: Acinetobacter baumannii; test: Antibacterial activity against Acinetobacter baumannii ATCC BAA 1141 clinical isolates after 18 to 20 hrs in aerobic condition by CLSI-based broth microdilution assay; format: functional
[27] = tested on: Acinetobacter baumannii; test: Antibacterial activity against Acinetobacter baumannii NR 17786 clinical isolates after 18 to 20 hrs in aerobic condition by CLSI-based broth microdilution assay; format: functional
[28] = tested on: Acinetobacter baumannii; test: Antibacterial activity against Acinetobacter baumannii NR 17785 clinical isolates after 18 to 20 hrs in aerobic condition by CLSI-based broth microdilution assay; format: functional
[29] = tested on: Escherichia coli; test: Antibacterial activity against Escherichia coli ATCC 25922 clinical isolates after 18 to 20 hrs in aerobic condition by CLSI-based broth microdilution assay; format: functional
[30] = tested on: Escherichia coli; test: Antibacterial activity against Escherichia coli ATCC 35150 clinical isolates after 18 to 20 hrs in aerobic condition by CLSI-based broth microdilution assay; format: functional
[31] = tested on: Enterobacter cloacae subsp. cloacae; test: Antibacterial activity against Enterobacter cloacae subsp. cloacae ATCC BAA-1143 clinical isolates after 18 to 20 hrs in aerobic condition by CLSI-based broth microdilution assay; format: functional
[32] = tested on: Klebsiella pneumoniae; test: Antibacterial activity against Klebsiella pneumoniae BAA-1144 clinical isolates after 18 to 20 hrs in aerobic condition by CLSI-based broth microdilution assay; format: functional
[33] = tested on: Salmonella enterica; test: Antibacterial activity against Salmonella enterica NR-170 clinical isolates after 18 to 20 hrs in aerobic condition by CLSI-based broth microdilution assay; format: functional
[34] = tested on: Salmonella enteritidis; test: Antibacterial activity against Salmonella enteritidis ATCC 13076 clinical isolates after 18 to 20 hrs in aerobic condition by CLSI-based broth microdilution assay; format: functional; conditions: Salmonella enterica subsp. enterica serovar Enteritidis
[35] = tested on: Salmonella enteritidis; test: Antibacterial activity against Salmonella enteritidis ATCC 14028 clinical isolates after 18 to 20 hrs in aerobic condition by CLSI-based broth microdilution assay; format: functional; conditions: Salmonella enterica subsp. enterica serovar Enteritidis
[36] = tested on: Salmonella typhimurium; test: Antibacterial activity against Salmonella typhimurium ATCC 700720 after 18 to 20 hrs in aerobic condition by CLSI-based broth microdilution assay; format: functional; conditions: Salmonella enterica subsp. enterica serovar Typhimurium
[37] = tested on: Shigella flexneri; test: Antibacterial activity against Shigella flexneri ATCC 9199 clinical isolates after 18 to 20 hrs in aerobic condition by CLSI-based broth microdilution assay; format: functional

Compound: C[C@@H](O)[C@H]1C(=O)N2C(C(=O)O)=C(S[C@@H]3CN[C@H](C(=O)N(C)C)C3)[C@H](C)[C@H]12 [MEROPENEM]
- MIC [1]: 32 µg/mL (≈ 83.4 µM)
- MIC [2]: 32 µg/mL (≈ 83.4 µM)
- MIC [3]: 32 µg/mL (≈ 83.4 µM)
- MIC [4]: 64 µg/mL (≈ 167 µM)
- MIC [5]: 32 µg/mL (≈ 83.4 µM)
- MIC [6]: 16 µg/mL (≈ 41.7 µM)

Compound: CCCCC#Cc1ccc(-n2ncc(/C(C)=N/NC3=NCCN3)c2C)cc1
- MIC [7]: 2 µg/mL (≈ 5.52 µM)
- MIC [8]: 4 µg/mL (≈ 11 µM)

Compound: C[C@@H](O)[C@H]1C(=O)N2C(C(=O)O)=C(SCCNC=N)C[C@H]12 [IMIPENEM ANHYDROUS]
- MIC [1]: 32 µg/mL (≈ 107 µM)
- MIC [2]: 32 µg/mL (≈ 107 µM)
- MIC [3]: 32 µg/mL (≈ 107 µM)
- MIC [4]: 32 µg/mL (≈ 107 µM)
- MIC [5]: 32 µg/mL (≈ 107 µM)
- MIC [6]: 16 µg/mL (≈ 53.4 µM)

Compound: CC(=O)C(=CN(C)C)C(C)=O
- Papp B→A at 2 h [9]: 1.2 ×10⁻⁶ cm/s
- efflux ratio at 2 h [10]: > 2

Compound: C/C(=N\NC1=NCCN1)c1cnn(-c2ccc(C#CC3(O)CCCCC3)cc2)c1C
- MIC [7]: 64 µg/mL (≈ 158 µM)
- MIC [8]: 32 µg/mL (≈ 79.1 µM)

Compound: CCCCC#Cc1ccc(-n2ncc(/C(C)=N/NC(=N)N)c2C)cc1
- MIC [7]: 2 µg/mL (≈ 5.94 µM)
- MIC [8]: 4 µg/mL (≈ 11.9 µM)

Compound: C/C(=N\NC1=NCCN1)c1cnn(-c2ccc(C#CC(C)(C)O)cc2)c1C
- MIC [7]: 32 µg/mL (≈ 87.8 µM)
- MIC [8]: 16 µg/mL (≈ 43.9 µM)

Compound: CN[C@H](CC(C)C)C(=O)N[C@H]1C(=O)N[C@@H](CC(N)=O)C(=O)N[C@H]2C(=O)N[C@H]3C(=O)N[C@H](C(=O)N[C@H](C(=O)O)c4cc(O)cc(O)c4-c4cc3ccc4O)[C@H](O)c3ccc(c(Cl)c3)Oc3cc2cc(c3O[C@@H]2O[C@H](CO)[C@@H](O)[C@H](O)[C@H]2O[C@H]2C[C@](C)(N)[C@H](O)[C@H](C)O2)Oc2ccc(cc2Cl)[C@H]1O [VANCOMYCIN]
- MIC [11]: > 64 µg/mL
- MIC [12]: 64 µg/mL (≈ 44.2 µM)
- Activity [13]: Active
- MIC [14]: 32 µg/mL (≈ 22.1 µM)
- MIC [15]: > 64 µg/mL
- MIC [16]: 2 µg/mL (≈ 1.38 µM)
- MIC [17]: 2 µg/mL (≈ 1.38 µM)
- MIC [18]: 1 µg/mL (≈ 0.69 µM)
- MIC [19]: 1 µg/mL (≈ 0.69 µM)
- inhibition (INH) [20]: 18%
- Activity [21]: inactive

Compound: CCN(CC)CC#Cc1ccc(-n2ncc(/C(C)=N/NC(=N)N)c2C)cc1
- MIC [7]: 128 µg/mL (≈ 350 µM)
- MIC [8]: 128 µg/mL (≈ 350 µM)

Compound: C/C(=N\NC(=N)N)c1cnn(-c2ccc(C#CC3CC3)cc2)c1C
- MIC [7]: 8 µg/mL (≈ 25 µM)
- MIC [8]: 8 µg/mL (≈ 25 µM)

Compound: C/C(=N\NC1=NCCN1)c1cnn(-c2ccc(C#CC3CC3)cc2)c1C
- MIC [7]: 16 µg/mL (≈ 46.2 µM)
- MIC [8]: 32 µg/mL (≈ 92.4 µM)

Compound: C/C(=N\NC(=N)N)c1sc(-c2ccc(C#CC3CCCC3)cc2)nc1C
- Activity [8]: inactive
- Activity [22]: inactive
- Activity [23]: inactive
- Activity [24]: inactive
- Activity [25]: inactive

Compound: GENTAMICIN
- MIC [22]: 16 µg/mL
- MIC [26]: 4 µg/mL
- MIC [27]: 64 µg/mL
- MIC [28]: > 64 µg/mL
- MIC [29]: 1 µg/mL
- MIC [30]: 1 µg/mL
- MIC [31]: 1 µg/mL
- MIC [24]: 8 µg/mL
- MIC [32]: 16 µg/mL
- MIC [33]: 1 µg/mL
- MIC [34]: 1 µg/mL
- MIC [35]: 1 µg/mL
- MIC [36]: 1 µg/mL
- MIC [37]: 1 µg/mL
- MIC [25]: 2 µg/mL
